Assay results gathered from unrelated publications.
Lines come from different studies, so protocols differ.
Effect on: enzyme activity
Action: inhibitor
ABL1: Tyrosine-protein kinase ABL1 (ABL1, Homo sapiens, UniProt P00519)
ABL1 T315I: Tyrosine-protein kinase ABL1 (ABL1, Homo sapiens, UniProt P00519, T315I)
ABL1 Y253F: Tyrosine-protein kinase ABL1 (ABL1, Homo sapiens, UniProt P00519, Y253F)

SMILES	target	method	concentration	inhibition [%]
CN(C)C1CCN(CC#Cc2nn(C3CCCC3)c3nc(NCc4ccccc4)ncc23)C1 (stereo not shown)	ABL1	FRET	1 µM	6
CNC(=O)c1cc2c(Oc3ccc(NC(=O)C4(C(=O)Nc5ccc(F)cc5)CC4)cc3)ccnc2cc1OC	ABL1 T315I	radiometric	1 µM	75
CS(=O)(=O)Nc1cccc(-c2csc(NC(=O)CSc3nc4nccnc4c(=O)n3CCc3ccccc3)n2)c1	ABL1 T315I		10 µM	-2
CC/C(=N\NC(=O)NCc1cccc(O)c1)c1ccc(O)c(C)c1O	ABL1		0.1 µM	-0.9
C=CC(=O)Nc1cc(Nc2nccc(Nc3cc(Cl)c(F)cc3C(C)(C)O)n2)c(OC)cc1N1CC[C@@H](N(C)C)C1	ABL1 T315I		1 µM	18
CCCS(=O)(=O)Nc1ccc(F)c(C(=O)c2c[nH]c3ncc(-c4ccc(Cl)cc4)cc23)c1F	ABL1		1 µM	< 20
CCOc1cc(-c2nncn2C)ccc1Nc1ncc2cc(C)nc(NCC(C)(C)C)c2n1	ABL1	FRET	1 µM	< 15
COc1cc2ncnc(Nc3ccc(Oc4ccccc4)c(C)c3C)c2cc1OC	ABL1		1 µM	-4
O=C(CSc1nc2nccnc2c(=O)n1CCc1ccccc1)Nc1nccs1	Tyrosine-protein kinase ABL1 (ABL1, Homo sapiens, UniProt P00519, E255K)		10 µM	-1
COc1cc(-c2cc(-c3ccc(N4CCNCC4)cc3)cnc2N)cc(OC)c1OC	ABL1 Y253F		0.1 µM	83
CNCc1ccc(-c2cc(-c3nc(-c4ccc(S(=O)(=O)C(C)C)cc4)cnc3N)on2)cc1	ABL1		2 µM	34
COc1cc2ncnc(Nc3ccc(Oc4ccccc4)cc3C)c2cc1OC	ABL1 Y253F		1 µM	12
CNc1cccc2cc(C(=O)Nc3ccc(C(=O)O)cc3)c(=O)[nH]c12	Tyrosine-protein kinase ABL1 (ABL1, Homo sapiens, UniProt P00519, Q252H)		10 µM	0.4
